Measurements: ChEMBL document CHEMBL1143845, “In vitro activities of isavuconazole and other antifungal agents against Candida bloodstream isolates” (2007)
Converted amounts (≈) assume the structure as drawn.

Assays:
Assay type in all cases: functional
Candida = test: Antifungal activity against Candida sp. bloodstream isolates by broth microdilution method
Outline: (§1)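 CLSI M27-A2 broth microdilution in RPMI 1640 buffered to pH 7.0 with 0.165 M MOPS. Consecutive blood-culture isolates were subcultured at least twice on Sabouraud dextrose agar. Final inoculum was 0.5 × 103 to 2.5 × 10^3 cells/ml against twofold drug dilutions, incubated in air at 35°C for 24–48 h. MIC was read visually as no growth or ≥50% growth reduction versus drug-free control, depending on agent.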

Candida albicans = test: Antifungal activity against Candida albicans bloodstream isolates by broth microdilution method; outline: as §1
Nakaseomyces glabratus = test: Antifungal activity against Candida glabrata bloodstream isolates by broth microdilution method; outline: as §1
Pichia kudriavzevii = test: Antifungal activity against Candida krusei bloodstream isolates by broth microdilution method; outline: as §1
Candida parapsilosis = test: Antifungal activity against Candida parapsilosis bloodstream isolates by broth microdilution method; conditions: Lodderomyces parapsilosis; outline: as §1
[1] = Antifungal activity against Candida tropicalis bloodstream isolates by broth microdilution method; outline: as §1

Structure (SMILES): C[C@@H](c1ncncc1F)[C@](O)(Cn1cncn1)c1ccc(F)cc1F [VORICONAZOLE]
- MIC50 (Candida): 0.031 µg/mL (≈ 0.0887 µM)
- MIC90 (Candida): 0.5 µg/mL (≈ 1.43 µM)
- MIC50 (Candida albicans): 0.016 µg/mL (≈ 0.0458 µM)
- MIC90 (Candida albicans): 0.031 µg/mL (≈ 0.0887 µM)
- MIC50 (Nakaseomyces glabratus): 0.5 µg/mL (≈ 1.43 µM)
- MIC90 (Nakaseomyces glabratus): 2 µg/mL (≈ 5.73 µM)
- MIC50 (Pichia kudriavzevii): 0.5 µg/mL (≈ 1.43 µM)
- MIC90 (Pichia kudriavzevii): 1 µg/mL (≈ 2.86 µM)
- MIC50 (Candida parapsilosis): 0.031 µg/mL (≈ 0.0887 µM)
- MIC90 (Candida parapsilosis): 0.125 µg/mL (≈ 0.358 µM)
- MIC50 [1]: 0.063 µg/mL (≈ 0.18 µM)
- MIC90 [1]: 0.125 µg/mL (≈ 0.358 µM)

Structure (SMILES): C[C@@H](c1nc(-c2ccc(C#N)cc2)cs1)[C@](O)(Cn1cncn1)c1cc(F)ccc1F [ISAVUCONAZOLE]
- MIC50 (Candida): 0.016 µg/mL (≈ 0.0366 µM)
- MIC90 (Candida): 0.5 µg/mL (≈ 1.14 µM)
- MIC50 (Candida albicans): 0.002 µg/mL (≈ 0.00457 µM)
- MIC90 (Candida albicans): 0.004 µg/mL (≈ 0.00914 µM)
- MIC50 (Nakaseomyces glabratus): 0.25 µg/mL (≈ 0.571 µM)
- MIC90 (Nakaseomyces glabratus): 0.5 µg/mL (≈ 1.14 µM)
- MIC50 (Pichia kudriavzevii): 0.5 µg/mL (≈ 1.14 µM)
- MIC90 (Pichia kudriavzevii): 0.5 µg/mL (≈ 1.14 µM)
- MIC50 (Candida parapsilosis): 0.016 µg/mL (≈ 0.0366 µM)
- MIC90 (Candida parapsilosis): 0.031 µg/mL (≈ 0.0709 µM)
- MIC50 [1]: 0.031 µg/mL (≈ 0.0709 µM)
- MIC90 [1]: 0.063 µg/mL (≈ 0.144 µM)

Structure (SMILES): OC(Cn1cncn1)(Cn1cncn1)c1ccc(F)cc1F [FLUCONAZOLE]
- MIC50 (Candida): 1 µg/mL (≈ 3.27 µM)
- MIC90 (Candida): 16 µg/mL (≈ 52.2 µM)
- MIC50 (Candida albicans): 0.5 µg/mL (≈ 1.63 µM)
- MIC90 (Candida albicans): 1 µg/mL (≈ 3.27 µM)
- MIC50 (Pichia kudriavzevii): 32 µg/mL (≈ 104 µM)
- MIC90 (Pichia kudriavzevii): 64 µg/mL (≈ 209 µM)
- MIC50 (Candida parapsilosis): 1 µg/mL (≈ 3.27 µM)
- MIC90 (Candida parapsilosis): 2 µg/mL (≈ 6.53 µM)
- MIC50 [1]: 1 µg/mL (≈ 3.27 µM)
- MIC90 [1]: 1 µg/mL (≈ 3.27 µM)

Structure (SMILES): Nc1nc(=O)[nH]cc1F [FLUCYTOSINE]
- MIC50 (Candida): 0.063 µg/mL (≈ 0.488 µM)
- MIC90 (Candida): 2 µg/mL (≈ 15.5 µM)
- MIC50 (Candida albicans): 0.125 µg/mL (≈ 0.968 µM)
- MIC90 (Candida albicans): 0.25 µg/mL (≈ 1.94 µM)
- MIC50 (Nakaseomyces glabratus): 0.063 µg/mL (≈ 0.488 µM)
- MIC90 (Nakaseomyces glabratus): 0.063 µg/mL (≈ 0.488 µM)
- MIC50 (Pichia kudriavzevii): 16 µg/mL (≈ 124 µM)
- MIC90 (Pichia kudriavzevii): 16 µg/mL (≈ 124 µM)
- MIC50 (Candida parapsilosis): 0.125 µg/mL (≈ 0.968 µM)
- MIC90 (Candida parapsilosis): 0.125 µg/mL (≈ 0.968 µM)
- MIC50 [1]: 0.125 µg/mL (≈ 0.968 µM)
- MIC90 [1]: 128 µg/mL (≈ 992 µM)

Structure (SMILES): C[C@@H]1[C@H](O)[C@@H](C)/C=C/C=C/C=C/C=C/C=C/C=C/C=C/[C@H](O[C@@H]2O[C@H](C)[C@@H](O)[C@H](N)[C@@H]2O)C[C@@H]2O[C@](O)(C[C@@H](O)C[C@@H](O)[C@H](O)CC[C@@H](O)C[C@@H](O)CC(=O)O[C@H]1C)C[C@H](O)[C@H]2C(=O)O (stereo in doubt) [AMPHOTERICIN B]
- MIC50 (Candida): 0.25 µg/mL (≈ 0.271 µM)
- MIC90 (Candida): 0.5 µg/mL (≈ 0.541 µM)
- MIC50 (Candida albicans): 0.25 µg/mL (≈ 0.271 µM)
- MIC90 (Candida albicans): 0.5 µg/mL (≈ 0.541 µM)
- MIC50 (Nakaseomyces glabratus): 0.5 µg/mL (≈ 0.541 µM)
- MIC90 (Nakaseomyces glabratus): 0.5 µg/mL (≈ 0.541 µM)
- MIC50 (Pichia kudriavzevii): 0.5 µg/mL (≈ 0.541 µM)
- MIC90 (Pichia kudriavzevii): 0.5 µg/mL (≈ 0.541 µM)
- MIC50 (Candida parapsilosis): 0.25 µg/mL (≈ 0.271 µM)
- MIC90 (Candida parapsilosis): 0.5 µg/mL (≈ 0.541 µM)
- MIC50 [1]: 0.5 µg/mL (≈ 0.541 µM)
- MIC90 [1]: 0.5 µg/mL (≈ 0.541 µM)

Structure (SMILES): CCC(C)n1ncn(-c2ccc(N3CCN(c4ccc(OCC5COC(Cn6cncn6)(c6ccc(Cl)cc6Cl)O5)cc4)CC3)cc2)c1=O (stereo not given) [ITRACONAZOLE]
- MIC50 (Candida): 0.016 µg/mL (≈ 0.0227 µM)
- MIC90 (Candida): 0.25 µg/mL (≈ 0.354 µM)
- MIC50 (Candida albicans): 0.008 µg/mL (≈ 0.0113 µM)
- MIC90 (Candida albicans): 0.016 µg/mL (≈ 0.0227 µM)
- MIC50 (Nakaseomyces glabratus): 0.5 µg/mL (≈ 0.709 µM)
- MIC90 (Nakaseomyces glabratus): 1 µg/mL (≈ 1.42 µM)
- MIC50 (Pichia kudriavzevii): 0.5 µg/mL (≈ 0.709 µM)
- MIC90 (Pichia kudriavzevii): 0.5 µg/mL (≈ 0.709 µM)
- MIC50 (Candida parapsilosis): 0.016 µg/mL (≈ 0.0227 µM)
- MIC90 (Candida parapsilosis): 0.063 µg/mL (≈ 0.0893 µM)
- MIC50 [1]: 0.031 µg/mL (≈ 0.0439 µM)
- MIC90 [1]: 0.031 µg/mL (≈ 0.0439 µM)
